The record followed here is ChEMBL document CHEMBL1121516, “Synthesis and biological activity of fluoroalkylamine derivatives of narcotic analgesics” (J Med Chem, 1980).

For data set [1], the target named is T1, Opioid receptors; mu/kappa/delta (Homo sapiens, UniProt P41145+P41143+P35372). Put plainly: Inhibition of Opioid receptors binding by inhibiting specific [3H]naloxone binding by 50% in the presence of 100 mM NaCl. The class given is protein assay, Cavia porcellus.
The target in data set [2] is T1, Opioid receptors; mu/kappa/delta. As to the kind of experiment: Inhibition of Opioid receptors with [3H]naloxone binding in the absence of NaCl. In kind it is protein assay, Cavia porcellus.
Data set [3] is described as follows: […] (pKa) value was evaluated. In kind it is physicochemical. The method in brief:
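pKa by potentiometric titration in distilled water at 24 °C. Compound dissolved at 5 to 7.5×10^-3 M and titrated with 0.1039 M NaOH, with pH change followed on a pH meter. Each compound run in triplicate.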

For data set [4], the species on record is Mus musculus. As to the kind of experiment: Analgesic activity determined in the mouse hot plate test expressed as ED50; value ranges from 12.7-29.8. In kind it is functional. In general terms: In hot-plate and tail-flick tests a longer latency is read as antinociception.
Data set [5] has as its system Rattus norvegicus. Put plainly: Serum citrate level when administered intraperitoneally at dose 40 mg/kg in 6 rats. Also noted: dose 40 mg/kg. The class given is functional, organism-based. The essentials: (§1)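 Male Sprague–Dawley rats (200–225 g), dosed ip. Blood centrifuged to obtain serum, and citrate measured by the Camp and Farmer procedure. Values reported as mg/mL with SE.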

Data set [6] is filed under the species Mus musculus. As to the kind of experiment: Equilibrium dissociation constant (Ke) against response produced by normorphine in the mouse vas deferens. The class given is functional.
The species entered for data set [7] is Cavia porcellus. Put plainly: Agonist potency evaluated in the guinea pig ileum. In kind it is functional.
Data set [8] is filed under the species Mus musculus. Put plainly: (§2) Antagonist potency was evaluated in the mouse vas deferens relative to naloxone = 1. The class given is functional.
For data set [9], the species on record is Cavia porcellus. As to the kind of experiment: Inhibitory Dose required to reduce electrically stimulated contractions by 50% in guinea pig ileum. In kind it is functional. The note with it: read-out: ID50 (the source's name).
The species named for data set [10] is Mus musculus. As to the kind of experiment: Analgesic activity determined in the mouse hot plate test expressed as ED50; Range is 6.3-14.8. In kind it is functional.
For data set [11], the species on record is Mus musculus. As to the kind of experiment: Analgesic activity determined in the mouse hot plate test expressed as ED50.
Data set [12] is filed under the species Mus musculus. Put plainly: Analgesic activity determined in the mouse hot plate test expressed as ED50; Range is 17.8-72.1. In kind it is functional.
Data set [13] is filed under the species Mus musculus. As to the kind of experiment: Analgesic activity determined in the mouse hot plate test expressed as ED50; IA means in active to 100. In kind it is functional, organism-based.
The species named for data set [14] is Cavia porcellus. Described as §2. The class given is functional.
For data set [15], the species on record is Mus musculus. As to the kind of experiment: Analgesic activity determined in the mouse hot plate test expressed as ED50; I = inactive at 40. In kind it is functional, organism-based.
Data set [16] has as its system Rattus norvegicus. Put plainly: Serum citrate level when administered intraperitoneally at dose 12.5 mg/kg in 5 rats. In kind it is functional, organism-based. Also noted: dose 12.5 mg/kg. The method in brief:
as §1

Data set [17] is filed under the species Cavia porcellus. Put plainly: Inhibitory Dose required to reduce electrically stimulated contractions by 50% in guinea pig ileum; I = Infinite. The class given is functional.
In data set [18] the test system is Rattus norvegicus. As to the kind of experiment: Serum citrate level when administered intraperitoneally at dose 45 mg/kg in 7 rats. The class given is functional, organism-based. On the set-up: dose 45 mg/kg. The method in brief: as §1
For data set [19], the species on record is Mus musculus. Put plainly: Analgesic activity determined in the mouse hot plate test expressed as ED50; Range is 6.4-12.8. In kind it is functional.
The species named for data set [20] is Cavia porcellus. As to the kind of experiment: Agonist potency was evaluated in the guinea pig ileum. In kind it is functional.
For data set [21], the species on record is Mus musculus. Put plainly: Analgesic activity determined in the mouse hot plate test expressed as ED50; value ranges from 3.2-6.1. The class given is functional.

Activity calls are given as the source filed them. The calls are words filed in the database; no cut-off is given here.

What is called pKa is the pH at which an ionisable group is half protonated. A high value points to a group that holds its proton tightly. Broadly, the ED50 is the dose that gives a 50% effect, or the effect in half of the subjects. As to `CCOC(=O)C1(c2ccccc2)CCN(CCF)CC1.Cl`, the IC50 turned out to be 64000 nM in data set [1] and 20000 nM in [2]. For the same molecule, in data set [3], the pKa came out at 7.43. The same molecule gave an ED50 in the data set listed under Mus musculus [4] of 19.4 mg/kg. In the data set with Rattus norvegicus [5], this molecule had a Level of 81 mg/mL.
For `CS(=O)(=O)O.C[C@H]1C2Cc3ccc(O)cc3[C@@]1(C)CCN2CC(F)F`, the IC50 was 1150 nM in [1], 1000 nM in data set [2] and 453 nM in the data set listed under Cavia porcellus [9]. This molecule yielded a Ke in the data set filed under Mus musculus [6] of 2930 nM. The same molecule registered an Agonist potency in the data set filed under Cavia porcellus [7] of 0.16. The molecule also yielded a pKa in [3] of 6.52. In the data set filed under Mus musculus [8], the Antagonist potency stood at 0.001. The molecule further had an ED50 in the data set filed under Mus musculus [10] of 9.7 mg/kg.
In the case of `CN1CC[C@]23c4c5ccc(O)c4O[C@H]2[C@@H](O)C=C[C@H]3[C@H]1C5` [MORPHINE], in the data set filed under Mus musculus [11], it took a dose of 1.2 mg/kg to reach the 50% effect level (ED50).
In the case of `CCN1CC[C@]2(C)c3cc(O)ccc3CC1[C@@H]2C.CS(=O)(=O)O`, the ED50 in the data set filed under Mus musculus [12] came to 44.7 mg/kg. Moreover, the IC50 was determined as 200 nM in data set [1] and 180 nM in data set [2]. The pKa in data set [3] is 9.42.
Take `CCOC(=O)C1(c2ccccc2)CCN(CC(F)F)CC1.Cl`: the IC50 in data set [1] turned out to be 110000 nM; in data set [2], 85000 nM. In addition, in the data set listed under Mus musculus [13], the ED50 result was “inactive”. The molecule further had a pKa in data set [3] of 5.23.
Taken in the same sequence, the figures for `CCOC(=O)C1(c2ccccc2)CCN(CC(F)(F)F)CC1.Cl` were 60000 nM, 10000 nM, “inactive” and 3.13.
Regarding `CS(=O)(=O)O.C[C@H]1C2Cc3ccc(O)cc3[C@@]1(C)CCN2CC(F)(F)F`, the results for the IC50 in data set [1] and in data set [2] were 2500 nM and 1700 nM, respectively. The molecule further registered a pKa in [3] of 4.56. Also, in the data set listed under Cavia porcellus [14], the Agonist potency is recorded as 0. For the same molecule, the ED50 result in the data set listed under Mus musculus [15] was “inactive”.
The molecule `O=C(O)CF` showed a Level in the data set with Rattus norvegicus [16] of 132 mg/mL.
Consider `CS(=O)(=O)O.C[C@H]1C2Cc3ccc(O)cc3[C@@]1(C)CCN2CCF`, for which the IC50 in data set [1] is reported as 100 nM; in data set [2], 50 nM. In data set [3], this molecule displayed a pKa of 8.35. Also, the ID50 entry in the data set filed under Cavia porcellus [17] was “inactive”. Further, the Level with Rattus norvegicus [18] was found to be 121 mg/mL. Moreover, the ED50 in the data set listed under Mus musculus [19] came to 9.16 mg/kg. In the data set listed under Cavia porcellus [20], the Agonist potency was determined as 0.
`CCOC(=O)C1(c2ccccc2)CCN(CC)CC1.Cl`: the IC50 came to 120000 nM in data set [1] and 5000 nM in data set [2]. This molecule also came in with a pKa in data set [3] of 9.03. Also, in the data set filed under Mus musculus [21], the 50% effective dose (ED50) was 4.4 mg/kg.
